Reference: ChEMBL document CHEMBL5712076, “A TGFβ-PRMT5-MEP50 axis regulates cancer cell invasion through histone H3 and H4 arginine methylation coupled transcriptional activation and repression” (Oncogene, 2017)
Active and inactive are the calls of the source.

Legend:
[1] = tested on: A549; experiment: Anticancer activity against human A549 cells assessed as decrease in cell invasion at 500 nM for 4 days by crystal violet staining based matrigel assay; format: functional; details: time 4.0 day
How it was run: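 A549 cells were exposed to 500 nM for 0 or 4 days, then run in a Matrigel invasion assay through 8 μm porous polycarbonate membranes. Crystal violet-stained invaded cells on the underside were imaged by phase-contrast at 20X and quantified. Three independent experiments, mean ± S.E.M., one-way ANOVA.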

[2] = molecular target: Protein arginine N-methyltransferase 5 (Homo sapiens) (UniProt O14744); experiment: Inhibition of PRMT5 in human IMR-90 cells assessed as effect on histone […] methylation for 4 days by immunoblot analysis; format: cell-based; details: time 4.0 day
[3] = molecular target: Protein arginine N-methyltransferase 5 (Homo sapiens) (UniProt O14744); experiment: Inhibition of PRMT5 in human A549 cells assessed as decrease in histone […] methylation at 0.01 to 5 uM for 4 days by immunoblot analysis; format: cell-based; details: dose 0.01-5 µM, time 4.0 day
How it was run: (§1)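 A549 cells were exposed to 0, 10 nM, 100 nM, 500 nM, 1 μM or 5 μM for 4 days. Lysates were blotted for SYM10 (methylated SmD3) and GAPDH. Extracted histones were blotted for H4R3me2s and H3, with DB71 staining of the histones.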

[4] = tested on: NCI-H460; experiment: Anticancer activity against human NCI-H460 cells assessed as decrease in TGFbeta1-induced cell invasion at 500 nM for 4 days by crystal violet staining based matrigel assay; format: functional; details: time 4.0 day
[5] = molecular target: Protein arginine N-methyltransferase 5 (Homo sapiens) (UniProt O14744); experiment: Inhibition of PRMT5 in TGFbeta1-stimulated human A549 cells assessed as decrease in decrease in E-cadherin protein expression at 500 nM for 4 days by immunoblot analysis; format: cell-based; details: time 4.0 day
How it was run: (§2)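 Immunoblots of A549 or HS578T cells given or not given 10 nM TGFβ1 for 2 days and 500 nM inhibitor for 4 days. Probes were histone methylarginine marks and EMT-related proteins.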

[6] = molecular target: Protein arginine N-methyltransferase 5 (Homo sapiens) (UniProt O14744); experiment: Inhibition of PRMT5 in TGFbeta1-stimulated human A549 cells assessed as increase in snail protein expression at 500 nM for 4 days by immunoblot analysis; format: cell-based; details: time 4.0 day; how it was run: as §2
[7] = tested on: A549; experiment: Anticancer activity against human A549 cells assessed as decrease in TGFbeta1-induced cell invasion at 500 nM for 4 days by crystal violet staining based matrigel assay; format: functional; details: time 4.0 day
How it was run: (§3)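 Matrigel invasion through 8 μm pores in A549, SK-MES-1 or HS578T cells, with or without 500 nM inhibitor for 4 days and with or without 10 nM TGFβ1 for 2 days. Invaded cells on the membrane underside were stained with crystal violet, imaged by phase-contrast at 20X and counted. Mean ± S.E.M. of three independent experiments; one-way ANOVA.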

[8] = molecular target: Protein arginine N-methyltransferase 5 (Homo sapiens) (UniProt O14744); experiment: Inhibition of PRMT5 in TGFbeta1-stimulated human A549 cells assessed as decrease in H4R3me2s protein expression at 500 nM for 4 days by immunoblot analysis; format: cell-based; details: time 4.0 day; how it was run: as §2
[9] = molecular target: Protein arginine N-methyltransferase 5 (Homo sapiens) (UniProt O14744); experiment: Inhibition of PRMT5 in TGFbeta1-stimulated human A549 cells assessed as decrease in H3R2me1 protein expression at 500 nM for 4 days by immunoblot analysis; format: cell-based; details: time 4.0 day; how it was run: as §2
[10] = molecular target: Protein arginine N-methyltransferase 5 (Homo sapiens) (UniProt O14744); experiment: Inhibition of PRMT5 in TGFbeta1-stimulated human HS578T cells assessed as decrease in H3R2me1 protein expression at 500 nM for 4 days by immunoblot analysis; format: cell-based; details: Hs-578T, time 4.0 day; how it was run: as §2
[11] = tested on: IMR-90; experiment: Cytotoxicity against human IMR-90 cells assessed as effect on cell viability at 500 nM for 4 days by microscopic analysis; format: toxicity, cell-based; details: imr-90, 96 h, 0.5 µM, time 4 day
[12] = tested on: SK-MES-1; experiment: Anticancer activity against human SK-MES-1 cells assessed as decrease in TGFbeta1-induced cell invasion at 500 nM for 4 days by crystal violet staining based matrigel assay; format: functional; details: time 4.0 day; how it was run: as §3
[13] = molecular target: Protein arginine N-methyltransferase 5 (Homo sapiens) (UniProt O14744); experiment: Inhibition of PRMT5 in TGFbeta1-stimulated human A549 cells assessed as increase in vimentin protein expression at 500 nM for 4 days by immunoblot analysis; format: cell-based; details: time 4.0 day; how it was run: as §2
[14] = molecular target: Protein arginine N-methyltransferase 5 (Homo sapiens) (UniProt O14744); experiment: Inhibition of PRMT5 in TGFbeta1-stimulated human A549 cells assessed as decrease in H3R2me2s protein expression at 500 nM for 4 days by immunoblot analysis; format: cell-based; details: time 4.0 day; how it was run: as §2
[15] = tested on: Hs-578T; experiment: Anticancer activity against human Hs-578T cells assessed as decrease in TGFbeta1-induced cell invasion at 500 nM for 4 days by crystal violet staining based matrigel assay; format: functional; details: time 4.0 day; how it was run: as §3
[16] = tested on: A549; experiment: Anticancer activity in human A549 cells assessed as TGFbeta1-induced cell morphology change for 4 days by microscopic analysis; format: functional, cell-based; details: dose 500.0 nM, time 4.0 day
How it was run: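 A549 cells were given or not given 500 nM for 4 days and 10 nM TGFβ1 for 2 days. Cell morphology was imaged by microscopy, with inserts at higher magnification.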

[17] = molecular target: Protein arginine N-methyltransferase 5 (Homo sapiens) (UniProt O14744); experiment: Inhibition of PRMT5 in human A549 cells assessed as decrease in SmD3 methylation at 0.01 to 5 uM for 4 days by immunoblot analysis; format: cell-based; details: dose 0.01-5 µM, time 4.0 day; how it was run: as §1
[18] = tested on: NCI-H1339; experiment: Anticancer activity against human NCI-H1339 cells assessed as decrease in TGFbeta1-induced cell invasion at 500 nM for 4 days by crystal violet staining based matrigel assay; format: functional; details: time 4.0 day
[19] = molecular target: Protein arginine N-methyltransferase 5 (Homo sapiens) (UniProt O14744); experiment: Inhibition of PRMT5 in TGFbeta1-stimulated human HS578T cells assessed as decrease in H3R2me2s protein expression at 500 nM for 4 days by immunoblot analysis; format: cell-based; details: Hs-578T, time 4.0 day; how it was run: as §2
[20] = tested on: A549; experiment: Anticancer activity against human A549 cells assessed as decrease in cell migration at 500 nM for 4 days by crystal violet staining based matrigel assay; format: functional; details: time 4.0 day
[21] = molecular target: Protein arginine N-methyltransferase 5 (Homo sapiens) (UniProt O14744); experiment: Inhibition of PRMT5 in TGFbeta1-stimulated human HS578T cells assessed as decrease in H4R3me2s protein expression at 500 nM for 4 days by immunoblot analysis; format: cell-based; details: Hs-578T, time 4.0 day; how it was run: as §2
[22] = tested on: A549; experiment: Cytotoxicity against human A549 cells assessed as decrease in cell viability at 500 nM for 4 days by microscopic analysis; format: functional, cell-based; details: time 4.0 day
[23] = molecular target: Protein arginine N-methyltransferase 5 (Homo sapiens) (UniProt O14744); experiment: Inhibition of PRMT5 in human IMR-90 cells assessed as effect on SmD3 methylation for 4 days by immunoblot analysis; format: cell-based; details: time 4.0 day

Sequence of Protein arginine N-methyltransferase 5 (Homo sapiens) (O14744 whole entry): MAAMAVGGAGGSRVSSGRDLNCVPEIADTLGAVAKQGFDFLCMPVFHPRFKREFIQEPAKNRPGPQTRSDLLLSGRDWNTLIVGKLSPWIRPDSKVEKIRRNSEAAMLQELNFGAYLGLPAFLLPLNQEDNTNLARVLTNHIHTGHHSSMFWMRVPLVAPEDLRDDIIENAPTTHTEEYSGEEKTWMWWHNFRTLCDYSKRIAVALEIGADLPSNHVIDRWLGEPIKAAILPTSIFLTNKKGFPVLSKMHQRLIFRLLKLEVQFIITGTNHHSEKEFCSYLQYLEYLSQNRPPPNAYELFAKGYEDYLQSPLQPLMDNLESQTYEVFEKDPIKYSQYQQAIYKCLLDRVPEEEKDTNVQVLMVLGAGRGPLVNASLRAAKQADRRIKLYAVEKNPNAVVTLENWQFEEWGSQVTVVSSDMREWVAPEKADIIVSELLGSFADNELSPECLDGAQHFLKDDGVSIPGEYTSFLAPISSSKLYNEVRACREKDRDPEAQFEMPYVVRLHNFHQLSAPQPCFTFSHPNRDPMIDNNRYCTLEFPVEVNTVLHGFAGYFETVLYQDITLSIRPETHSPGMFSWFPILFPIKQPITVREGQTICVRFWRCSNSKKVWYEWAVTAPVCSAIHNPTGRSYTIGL

O=C(NC[C@H](O)CN1CCc2ccccc2C1)c1ccnc(NC2CCC2)c1
inactive: inhibition [2] | inhibition [23]
active: inhibition [1] | inhibition [3] | inhibition [4] | inhibition [5] | inhibition [6] | inhibition [7] | inhibition [8] | inhibition [9] | inhibition [10] | inhibition [12] | inhibition [13] | inhibition [14] | inhibition [15] | Activity [16] | inhibition [17] | inhibition [18] | inhibition [19] | inhibition [20] | inhibition [21] | inhibition [22]
Non-Toxic: Activity [11]
